A short description of test [1]: Antioxidant activity assessed as DPPH radical scavenging activity measured after 30 mins. Format: functional. The procedure, abridged:
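Test compound solution (50 μL) mixed with 150 μL ethanolic DPPH, 100 μM final; 37 °C for 30 min; absorbance at 515 nm. Percent inhibition relative to a 100 μM DPPH ethanol blank.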
A general note: The DPPH test is a chemical assay of radical scavenging.

For test [2], the system named is Brain. Kind of test: Antioxidant activity in Wistar rat brain homogenate assessed as inhibition of […] lipid peroxidation by measuring reduction in TBARS level preincubated for 30 mins followed by […] and measured after 1 hr. It is filed as functional, tissue-based. An outline of the steps: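 Adult male Wistar rat whole brain homogenized 1/10 (w/v) in PBS pH 7.4. Spun 10 min at 800 rcf; supernatant set to 2.666 mg protein/mL. Supernatant with EDTA and compound in DMSO preincubated 30 min at 37 °C. FeSO4 added (10 μM final), then 1 h at 37 °C. TBA/TCA reagent added, heated 80 °C 30 min, A540 read. Calibrated against TMP standard curve; IC50 by linear regression.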

A further test has as its system Giardia intestinalis. Kind of test: Antiparasitic activity against Giardia intestinalis IMSS:0989:1 assessed as inhibition of parasitic growth treated for 48 hrs followed by compound washout and measured after 48 hrs by MTT/PMS dye based colorimetric method. It is filed as functional, organism-based. As to conditions: Giardia duodenalis, IMSS:0989:1, 48 h; call rule not given here. An outline of the steps: (§1)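 Axenic log-phase trophozoites in TYI-S-33 medium: E. histolytica HM1-IMSS with 10% heat-inactivated bovine serum (6 × 10^3 cells); G. lamblia IMSS:8909:1 with 10% calf serum and bovine bile (5 × 10^4 cells). Exposed 48 h at 37 °C to 2.5−200 μg/mL in DMSO, then subcultured drug-free 48 h. Counted by hemocytometer, confirmed by MTT/PMS formazan at 570 nm. Duplicates, ≥3 repeats; IC50 by probit regression.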

In a further test the test system is Rattus norvegicus. The experiment in a line: Antidiarrheal activity in po dosed Sprague-Dawley rat assessed as inhibition of charcoal-gum acacia-induced hyperperistalsis by measuring reduction in distance travelled by charcoal from pylorus to cecum pretreated for 20 mins followed by charcoal meal stimulation and measured after 30 mins. As to conditions: read-out: ID50 (the source's name). Format: functional.

For test [3], the system named is Brain. The experiment in a line: Potency index, ratio of quercetin IC50 to test compound IC50 for antioxidant activity in Wistar rat brain homogenate assessed as inhibition of FeCl2-induced lipid peroxidation. Format: functional, tissue-based.
Test [4] concerns Brain. Kind of test: Potency index, ratio of BHT IC50 to test compound IC50 for antioxidant activity in Wistar rat brain homogenate assessed as inhibition of FeCl2-induced lipid peroxidation. Format: functional, tissue-based.
The subject of the next test is Entamoeba histolytica. Kind of test: Antiparasitic activity against Entamoeba histolytica HM1-IMSS trophozoites assessed as inhibition of parasitic growth treated for 48 hrs followed by compound washout and measured after 48 hrs by MTT/PMS dye based colorimetric method. Format: functional, organism-based. The conditions noted are these: HM-1:IMSS. An outline of the steps:
as §1

[5] abbreviates: Rattus norvegicus, Wistar, Brain, read-out: IC50.

Counter-ions that a name gives are not always drawn.

By IC50 is commonly meant the concentration at which inhibition is half-maximal.

Turning to `COc1c(C(C)C)cc2c(c1O)C[C@]13CCC[C@](C)(C(=O)O1)[C@@H]3CC2`, the concentration for half-maximal inhibition (IC50) entry was “Not Active” in test [1] and 40.9 µM with Brain [2] (setting [5]).
In the case of `CC(C)c1cc2c(c(O)c1O)[C@]13CCC[C@](C)([C@H](O)OC1=O)[C@@H]3CC2`, the IC50 stood at 63 µM in the test on Giardia intestinalis, 24.8 µM in test [1] (read-out: IC50), 5.9 µM in the test on Brain [2] (setting [5]) and 37.8 µM in the test with Entamoeba histolytica. For the same compound, the ED50 in the test on Rattus norvegicus is 4.1 µmol/kg. Also, the Ratio IC50 with Brain [3] was found to be 4; in the test on Brain [4], 5.
With `COc1c(C(C)C)cc2c(c1O)[C@]13CCC[C@](C)([C@H](O)OC1=O)[C@@H]3CC2`, the half-inhibitory concentration (IC50) in the test with Giardia intestinalis was 67.1 µM; in test [1] it was “Not Active”; in the test on Brain [2], “Not Active”; with Entamoeba histolytica, 43 µM. Further, the ED50 with Rattus norvegicus is 2.2 µmol/kg.
Regarding `COc1c(C(C)C)cc2c(c1OC(C)=O)[C@]13CCC[C@](C)([C@H](OC(C)=O)OC1=O)[C@@H]3CC2`, the IC50 entry (in test [1]; in the test on Brain [2]) was “Not Active” each time.
On to `COc1c(C(C)C)cc2c(c1O)[C@]13CCC[C@](C)([C@H](OC(C)=O)OC1=O)[C@@H]3CC2`, for which the IC50 with Giardia intestinalis is 46.4 µM; in test [1], “Not Active”; with Brain [2], “Not Active”; in the test on Entamoeba histolytica, 34.9 µM.
As to `CN(C)C(=O)C(CCN1CCC(O)(c2ccc(Cl)cc2)CC1)(c1ccccc1)c1ccccc1` [LOPERAMIDE HYDROCHLORIDE], the ED50 in the test with Rattus norvegicus was determined as 0.2 µmol/kg.
On to `CC(C)c1cc2c(c(O)c1O)[C@]13CCC[C@](C)(COC1=O)[C@@H]3CC2`, for which the IC50 in the test with Giardia intestinalis worked out at 49 µM; in test [1] (read-out: IC50) it was 29.9 µM; in the test on Brain [2] (setting [5]), 2.7 µM; in the test with Entamoeba histolytica, 31.3 µM. Also, the ED50 with Rattus norvegicus is 5.5 µmol/kg. The Ratio IC50 with Brain [3] and with Brain [4] was 2 in each case.
On to `CC(=O)Oc1c(C(C)C)cc2c(c1OC(C)=O)[C@]13CCC[C@](C)([C@H](OC(C)=O)OC1=O)[C@@H]3CC2`, for which the half-inhibitory concentration (IC50) is 47.7 µM in the test on Giardia intestinalis, “Not Active” in test [1], “Not Active” in the test with Brain [2] and 39.5 µM in the test with Entamoeba histolytica. Further, the ED50 in the test on Rattus norvegicus was 2.7 µmol/kg.
As to `O=c1c(O)c(-c2ccc(O)c(O)c2)oc2cc(O)cc(O)c12` [QUERCETIN], the ED50 in the test on Rattus norvegicus turned out to be 1.1 µmol/kg. In test [1] (read-out: IC50), the half-maximal inhibitory concentration (IC50) was 10.9 µM.
As to `Cc1cc(C(C)(C)C)c(O)c(C(C)(C)C)c1` [BUTYLATED HYDROXYTOLUENE], the half-inhibitory concentration (IC50) with Brain [2] (setting [5]) was 1.2 µM.
For `CC[C@H]1CN2CCc3cc(OC)c(OC)cc3[C@@H]2C[C@@H]1C[C@H]1NCCc2cc(OC)c(OC)cc21` [EMETINE], the concentration for half-maximal inhibition (IC50) in the test with Giardia intestinalis amounted to 0.8 µM.
Turning to `Cc1c(C)c2c(c(C)c1O)CC[C@@](C)(CCC[C@H](C)CCC[C@H](C)CCCC(C)C)O2` [ALPHA-TOCOPHEROL], in test [1] (read-out: IC50), the 50% inhibitory concentration (IC50) was 31.7 µM.
In the case of `COC(=O)[C@]12CCC[C@](C)(C=O)[C@@H]1CCc1cc(C(C)C)c(OC)c(O)c12`, the IC50 is 61.8 µM with Giardia intestinalis, “Not Active” in test [1], 19.2 µM with Brain [2] (setting [5]) and 48.5 µM in the test with Entamoeba histolytica.
With `Cc1ncc([N+](=O)[O-])n1CCO` [METRONIDAZOLE], the IC50 was 1.2 µM in the test with Giardia intestinalis and 0.2 µM in the test on Entamoeba histolytica.

For the origin of these results see ChEMBL document CHEMBL4316658, “Structure and Absolute Configuration of Abietane Diterpenoids from Salvia clinopodioides: Antioxidant, Antiprotozoal, and Antipropulsive Activities” (J Nat Prod, 2019).
